In brackets after ≈: the same amount, converted by molar mass.

In general, IC50 refers to the concentration needed to halve the response being measured. Low readings indicate greater potency, high ones weaker potency.

This experiment relates to A2780. Nature of the experiment: Cytotoxicity against human A2780 cells. In kind it is functional, cell-based. The gist of the method:
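A2780 human ovarian cancer cells; growth-inhibition assay run per an earlier published protocol, with actinomycin D as positive control; value is the concentration that inhibited growth by 50% (IC50).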
`CC1(C)C=Cc2c(c3c(c4c2O[C@H](c2ccccc2)CC4=O)OC(C)(C)C=C3)O1` yielded an IC50 of 33 µg/mL (≈ 85 µM). The figure for `C=C[C@@]1(C)C[C@@H](OC(C)=O)[C@H](C(C)(C)O)C[C@@H]1C(=C)C` is 17 µg/mL (≈ 60.6 µM); for `CC1(C)C=Cc2c(c3c(c4c2O[C@H](c2ccccc2)[C@@H](O)C4=O)OC(C)(C)C=C3)O1` it is 20 µg/mL (≈ 49.4 µM). On to `COc1cc(OC)c2c(c1CC=C(C)C)O[C@H](c1ccccc1)CC2=O` [CANDIDONE], for which the IC50 turned out to be 23 µg/mL (≈ 65.3 µM). `C=C(C)[C@H]1Cc2c(ccc3c2O[C@@H]2COc4cc(OC)c(OC)cc4[C@@H]2C3=O)O1` [ROTENONE]: the IC50 worked out at 0.7 µg/mL (≈ 1.77 µM). The figure for `CC(C)=CCc1c(O)c2c(c3c1OC(C)(C)C=C3)O[C@H](c1ccccc1)[C@@H](O)C2=O` [ISOMUNDULINOL] is 18 µg/mL (≈ 44.3 µM); for `CC(C)=CCc1c2c(c(O)c3c1O[C@H](c1ccccc1)[C@@H](O)C3=O)C=CC(C)(C)O2` [MUNDULINOL] it is 25 µg/mL (≈ 61.5 µM).

For the compound `COc1cc2c(cc1OC)[C@]1(O)C(=O)c3ccc4c(c3O[C@@H]1CO2)C=CC(C)(C)O4` [TEPHROSIN], the IC50 was 9.1 µg/mL (≈ 22.2 µM). The figure for `COc1c(-c2coc3cc4c(cc3c2=O)C=CC(C)(C)O4)ccc2c1C=CC(C)(C)O2` [MUNETONE] is 20 µg/mL (≈ 48 µM); for `COc1c(-c2coc3cc4c(cc3c2=O)CC(O)C(C)(C)O4)ccc2c1C=CC(C)(C)O2` (stereo unspecified) [MUNDULONE] it is 13 µg/mL (≈ 29.9 µM).

The compound `C=C(C)[C@H]1Cc2c(ccc3c2O[C@@H]2COc4cc(OC)c(OC)cc4[C@]2(O)C3=O)O1` [ROTENOLONE] yielded a concentration for half-maximal inhibition (IC50) of 0.5 µg/mL (≈ 1.22 µM).

Source of the values: ChEMBL document CHEMBL1146511, “Cytotoxic compounds from Mundulea chapelieri from the Madagascar Rainforest” (J Nat Prod, 2004).
